Reference: ChEMBL document CHEMBL4665832, “Benzylidene thiazolidinediones: Synthesis, in vitro investigations of antiproliferative mechanisms and in vivo efficacy determination in combination with Imatinib” (Bioorg Med Chem Lett, 2020)
Activity calls are given as the source filed them. The rule behind the calls is not given here.

How the values were obtained:
[1] = Cytotoxicity against hepatocytes (unknown origin) assessed as cell growth by MTT assay relative to control; format: cell-based, Hepatocyte; set-up: concentration or dose not given beside the values
[2] = tested on: U-937; test: Antiproliferative activity against human U-937 cells assessed as cell growth inhibition; format: functional
How it was run: (§1)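 Cell lines screened for growth inhibition and GI₅₀ derived. Each value is the mean of 3 independent experiments.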

[3] = tested on: MCF7; test: Antiproliferative activity against human MCF7 cells assessed as cell growth inhibition; format: functional; how it was run: as §1
[4] = Antiproliferative activity against human GURAV cells assessed as cell growth inhibition; format: functional; how it was run: as §1
[5] = tested on: HL-60; test: Antiproliferative activity against human HL-60 cells assessed as cell growth inhibition; format: functional; how it was run: as §1
[6] = tested on: PC-3; test: Antiproliferative activity against human PC-3 cells assessed as cell growth inhibition; format: functional; how it was run: as §1
[7] = tested on: K562; test: Antiproliferative activity against human K562 cells assessed as cell growth inhibition; format: functional; how it was run: as §1
[8] = tested on: KB; test: Antiproliferative activity against human KB cells assessed as cell growth inhibition; format: functional; how it was run: as §1
[9] = tested on: HOP-62; test: Antiproliferative activity against human HOP-62 cells assessed as cell growth inhibition; format: functional; how it was run: as §1
[10] = tested on: Jurkat; test: Antiproliferative activity against human Jurkat cells assessed as cell growth inhibition; format: functional; how it was run: as §1
[11] = tested on: MOLT-4; test: Antiproliferative activity against human MOLT-4 cells assessed as cell growth inhibition; format: functional; how it was run: as §1
[12] = tested on: NCI-H226; test: Antiproliferative activity against human NCI-H226 cells assessed as cell growth inhibition; format: functional; how it was run: as §1
[13] = tested on: A549; test: Antiproliferative activity against human A549 cells assessed as cell growth inhibition; format: functional; how it was run: as §1
[14] = Acute toxicity in po dosed mouse assessed as mortality; format: organism-based; conditions: in vivo
How it was run: (§2)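 Healthy mice were given oral doses that increased over the study period. Each higher dose was given only if the previous dose was well tolerated. All animals were monitored for body weight loss, behavioural changes and mortality to set the maximum tolerated dose.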

[15] = Acute toxicity in po dosed mouse assessed as body weight loss; format: organism-based; conditions: in vivo; how it was run: as §2
[16] = tested on: K562; test: Downregulation of PCNA expression in human K562 cells at 20 uM measured after 72 hrs by Western blot analysis; format: functional, cell-based
How it was run: (§3)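 K562 cells treated at 10 or 20 µM for 24, 48 or 72 h. PCNA and cyclin D1 detected by Western blot, bands quantified and normalised to actin. Means of three separate experiments, SD, P < 0.05.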

[17] = tested on: K562; test: Cell cycle arrest in human K562 cells assessed as accumulation at S phase at 5 uM measured after 24 hrs by flow cytometry analysis; format: functional, cell-based
How it was run: (§4)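 K562 cells exposed to 5 µM for 24 h, then cell-cycle phase distribution measured by flow cytometry. Untreated cells served as negative control and DMSO as vehicle control. SEM of n = 3. Two-tailed Student's t-test, P < 0.05.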

[18] = tested on: K562; test: Cell cycle arrest in human K562 cells assessed as decrease in cells accumulation at G2/M phase measured after 24 to 72 hrs by flow cytometry analysis; format: functional, cell-based; conditions: dose microM 5-20, time hrs 24-72
How it was run: (§5)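 K562 cells exposed to 5, 10 or 20 µM and sampled at 24, 48 and 72 h. Phase distribution (G0/G1, S, G2/M) measured by flow cytometry. Untreated and DMSO vehicle controls. SEM of n = 3. Two-tailed t-test, P < 0.05.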

[19] = tested on: K562; test: Anticancer activity against human K562 cells assessed as cell growth inhibition at 1 uM by MTT assay relative to control; format: functional; conditions: read-out: GI
How it was run: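 K562 cells given imatinib 1 µM or test compound 1 µM alone, or imatinib 1 µM plus test compound 1 µM. Proliferation read by MTT assay and expressed as % inhibition.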

[20] = tested on: K562; test: Cell cycle arrest in human K562 cells assessed as decrease in cells accumulation at S phase at 5 to 20 uM measured by flow cytometry analysis; format: functional, cell-based; conditions: dose microM 5-20, time hrs 24-72, TDE = time-dependent effect; how it was run: as §5
[21] = tested on: K562; test: Cell cycle arrest in human K562 cells assessed as increase in cells accumulation at G0/G1 phase at 5 to 20 uM measured by flow cytometry analysis; format: functional, cell-based; conditions: dose microM 5-20, time hrs 24-72, TDE = time-dependent effect; how it was run: as §5
[22] = tested on: K562; test: Cell cycle arrest in human K562 cells assessed as accumulation at G2/M phase at 5 uM measured after 24 hrs by flow cytometry analysis; format: functional, cell-based; how it was run: as §4
[23] = tested on: K562; test: Downregulation of PCNA expression in human K562 cells at 10 to 20 uM measured after 48 hrs by Western blot analysis; format: functional, cell-based; conditions: dose microM 10-20, time 48.0 hrs; how it was run: as §3
[24] = tested on: K562; test: Potentiation of imatinib-induced antitumor activity against human K562 cells xenografted in mouse assessed as reduction in tumor volume at 100 mg/kg, ip administered for 30 days co-treated with imatinib at 100 mg/kg and measured every day for 30 days; format: functional, organism-based; conditions: time 30.0 day
How it was run: (§6)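 Mice implanted subcutaneously in the right rear flank with 6 × 10⁶ K562 cells/100 μl in 50% matrigel. Dosed intraperitoneally: compound alone 200 mg/kg, or compound 100 mg/kg plus imatinib 100 mg/kg; controls were imatinib 100 mg/kg and saline. Tumour volume tracked over time, n = 6. Dunnett's test against control.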

[25] = tested on: K562; test: Downregulation of cyclin-D1 expression in human K562 cells at 10 to 20 uM measured after 24 hrs by Western blot analysis; format: functional, cell-based; conditions: dose microM 10-20, time 24.0 hrs; how it was run: as §3
[26] = tested on: K562; test: Cell cycle arrest in human K562 cells assessed as accumulation at G0/G1 phase at 5 uM measured after 24 hrs by flow cytometry analysis; format: functional, cell-based; how it was run: as §4
[27] = tested on: K562; test: Downregulation of cyclin-D1 expression in human K562 cells at 10 to 20 uM measured after 48 to 72 hrs by Western blot analysis; format: functional, cell-based; conditions: dose microM 10-20, time hrs 48-72; how it was run: as §3
[28] = tested on: K562; test: Cell cycle arrest in human K562 cells assessed as decrease in cells accumulation at G2/M phase at 5 to 20 uM measured by flow cytometry analysis; format: functional, cell-based; conditions: dose microM 5-20, time hrs 24-72, TDE = time-dependent effect; how it was run: as §5
[29] = tested on: K562; test: Downregulation of PCNA expression in human K562 cells at 10 to 20 uM measured after 24 hrs by Western blot analysis; format: functional, cell-based; conditions: dose microM 10-20, time 24.0 hrs; how it was run: as §3
[30] = tested on: K562; test: Cell cycle arrest in human K562 cells assessed as decrease in cells accumulation at S phase measured after 24 to 72 hrs by flow cytometry analysis; format: functional, cell-based; conditions: dose microM 5-20, time hrs 24-72; how it was run: as §5
[31] = tested on: K562; test: Cell cycle arrest in human K562 cells assessed as increase in cells accumulation at G0/G1 phase measured after 24 to 72 hrs by flow cytometry analysis; format: functional, cell-based; conditions: dose microM 5-20, time hrs 24-72; how it was run: as §5
[32] = Acute toxicity in po dosed mouse assessed as maximum tolerated dose; format: organism-based; conditions: in vivo; how it was run: as §2
[33] = tested on: K562; test: Antitumor activity against human K562 cells xenografted in mouse assessed as reduction in tumor volume at 200 mg/kg, ip administered for 30 days and measured every day for 30 days; format: functional, organism-based; conditions: time 30.0 day; how it was run: as §6
[34] = tested on: K562; test: Potentiation of imatinib-induced anticancer activity against human K562 cells assessed as cell growth inhibition at 1 uM by MTT assay (reference value: 71%); format: functional; conditions: read-out: GI

Work on `Cc1c(NC(=O)COc2ccc(/C=C3\SC(=O)NC3=O)cc2)c(=O)n(-c2ccccc2)n1C` yielded a viability [1] greater than 70%.

Compound `O=C(COc1ccc(/C=C2\SC(=O)NC2=O)cc1)Nc1c(Cl)cccc1Cl` has a GI50 [2] of 60 µM, a GI50 [3] of 61.7 µM and a GI50 [4] of 56.8 µM. For the same compound, the GI50 [5] was 97.6 µM, the GI50 [6] was greater than 100 µM and the GI50 [7] was 6.7 µM. The GI50 [8] was greater than 100 µM, the GI50 [9] was greater than 100 µM and the viability [1] was greater than 70%. The GI50 [10] was 21.9 µM and the GI50 [11] was greater than 100 µM.

Work on `O=C(COc1ccc(/C=C2\SC(=O)NC2=O)cc1)Nc1ccc(F)cc1` yielded a GI50 [2] of 63.9 µM, a GI50 [3] of 54.6 µM and a GI50 [4] of 56.8 µM. The GI50 [5] was 61.1 µM, the GI50 [6] was greater than 100 µM and the GI50 [7] was 9.6 µM. For the same compound, the GI50 [8] was greater than 100 µM, the GI50 [9] was 68 µM and the viability [1] was greater than 70%. The GI50 [10] was 59.9 µM and the GI50 [11] was 53.5 µM.

`O=C(COc1ccc(/C=C2\SC(=O)NC2=O)cc1)Nc1nc2ccccc2s1` showed a GI50 [12] of 26.5 µM, a GI50 [13] of 46.9 µM and a viability [1] greater than 70%.

`Cc1cc(NC(=O)COc2ccc(/C=C3\SC(=O)NC3=O)cc2)no1` gave a viability [1] greater than 70%.

`O=C(COc1ccc(/C=C2\SC(=O)NC2=O)cc1)Nc1ncc([N+](=O)[O-])s1` showed a viability [1] greater than 70%.

In the case of `O=C(COc1ccc(/C=C2\SC(=O)NC2=O)cc1)Nc1ccc([N+](=O)[O-])cc1`, the GI50 [3] is reported as 72.5 µM, the GI50 [4] is reported as greater than 100 µM and the GI50 [6] is reported as greater than 100 µM. The GI50 [7] was 29.5 µM, the GI50 [8] was greater than 100 µM and the GI50 [9] was greater than 100 µM. It also gave a viability [1] greater than 70%.

In the case of `O=C(COc1ccc(/C=C2\SC(=O)NC2=O)cc1)Nc1ccc(F)cc1F`, the Activity [14] is reported as “Non-Toxic”, the Activity [15] is reported as “Non-Toxic” and the GI50 [2] is reported as 35.6 µM. The inhibition [16] was “Active”, the Activity [17] was “Active” and the Activity [18] was “Dose-dependent effect”. The GI50 [3] was 65.8 µM, the GI50 [4] was 61.4 µM and the GI50 [5] was 47.8 µM. The GI50 [6] was greater than 100 µM, the inhibition of growth at 1 µM [19] was 62% and the GI50 [7] was 0.9 µM. The GI50 [8] was greater than 100 µM, the Activity [20] was “Tde” and the GI50 [9] was greater than 100 µM. The Activity [21] was “Tde”, the Activity [22] was “Active” and the inhibition [23] was “inactive”. For the same compound, the Activity [24] was “Active”, the inhibition [25] was “inactive” and the Activity [26] was “Active”. The inhibition [27] was “Active”, the Activity [28] was “Tde” and the inhibition [29] was “inactive”. The Activity [30] was “Dose-dependent effect”, the Activity [31] was “Dose-dependent effect” and the viability [1] was greater than 70%. The GI50 [10] was 34.6 µM, the GI50 [11] was 40.3 µM and the MTD [32] was 2000 mg/kg. For the same compound, the Activity [33] was “Active” and the inhibition of growth at 1 µM [34] was 79%.

`O=C(COc1ccc(/C=C2\SC(=O)NC2=O)cc1)Nc1ccc(Cl)cc1` showed a GI50 [2] of 46.3 µM, a GI50 [3] of 51.1 µM and a GI50 [4] of 35.6 µM. For the same compound, the GI50 [5] was 52.4 µM, the GI50 [6] was 83.4 µM and the GI50 [7] was 7.4 µM. For the same compound, the GI50 [8] was 50.3 µM, the GI50 [9] was 36.1 µM and the viability [1] was greater than 70%. It also gave a GI50 [10] greater than 100 µM and a GI50 [11] of 42.7 µM.

Work on `Cc1ccc(NC(=O)c2ccc(CN3CCN(C)CC3)cc2)cc1Nc1nccc(-c2cccnc2)n1` [IMATINIB] yielded an inhibition of growth at 1 µM [19] of 71%.

In the case of `COc1cccc2c1C(=O)c1c(O)c3c(c(O)c1C2=O)C[C@@](O)(C(=O)CO)C[C@@H]3O[C@H]1C[C@H](N)[C@H](O)[C@H](C)O1` [DOXORUBICIN], the GI50 [3] is reported as less than 0.1 µM, the GI50 [4] is reported as less than 0.1 µM and the GI50 [6] is reported as less than 0.1 µM. The GI50 [7] was less than 0.1 µM, the GI50 [8] was less than 0.1 µM and the GI50 [9] was less than 0.1 µM.

In the case of `O=C(COc1ccc(/C=C2\SC(=O)NC2=O)cc1)Nc1ccccc1`, the GI50 [3] is reported as 74.5 µM, the GI50 [4] is reported as 57 µM and the GI50 [6] is reported as greater than 100 µM. The GI50 [7] was 17.6 µM, the GI50 [8] was greater than 100 µM and the GI50 [9] was greater than 100 µM. The viability [1] was greater than 70%.

For `CCc1ccc(CCOc2ccc(CC3SC(=O)NC3=O)cc2)nc1` (stereo not drawn) [PIOGLITAZONE], the GI50 [7] was 40.1 µM.
